Laboratory results published in ChEMBL document CHEMBL1687893 (Eur J Med Chem, 2011).

Columns and labels:
Mus musculus [1] = experiment: Antiinflammatory activity against xylene-induced ear edema in Kunming mouse assessed as reduction in ear swelling weight at 100 mg, ip administered 2 hrs post challenge measured after 30 mins; type: functional
Summary of the method: (§1)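 Male Kunming mice (~20 g), fasted 12 h, groups of 6. Compound given i.p.; 30 min later 0.015 mL xylene applied to front and back surfaces of right ear, left ear as control. Killed 2 h after xylene; 7 mm circular ear sections weighed and measured. Swelling taken as weight and thickness over untreated left ear. Mean ± S, one-way ANOVA.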

Mus musculus [2] = experiment: Antiinflammatory activity against xylene-induced ear edema in Kunming mouse assessed as reduction in ear swelling thickness at 100 mg, ip administered 2 hrs post challenge measured after 30 mins; type: functional; summary of the method: as §1
MCF7 [3] = experiment: Cytotoxicity against human MCF7 cells assessed as growth inhibition after 72 hrs; conditions: MCF7, 72 h
MDA-MB-231 = experiment: Cytotoxicity against human MDA-MB-231 cells assessed as growth inhibition after 72 hrs; conditions: MDA-MB-231, 72 h
[4] = biological target: Prostaglandin G/H synthase 1 (Ovis aries) (UniProt P05979); experiment: Inhibition of ovine COX-1 at 10 uM by ELISA relative to licofelone
[5] = biological target: Prostaglandin G/H synthase 2 (Homo sapiens) (UniProt P35354); experiment: Inhibition of human COX-2 at 10 uM by ELISA relative to licofelone
Mus musculus [6] = experiment: Antiinflammatory activity against xylene-induced ear edema in ip dosed Kunming mouse assessed as reduction in ear swelling administered 2 hrs post challenge measured after 30 mins; type: functional, organism-based; summary of the method: as §1
Mus musculus [7] = experiment: Antiinflammatory activity against xylene-induced ear edema in Kunming mouse assessed as reduction in ear swelling weight at 200 mg, […]; type: functional
Mus musculus [8] = experiment: Antiinflammatory activity against xylene-induced ear edema in Kunming mouse assessed as reduction in ear swelling thickness at 25 mg, ip administered 2 hrs post challenge measured after 30 mins; type: functional; summary of the method: as §1
Mus musculus [9] = experiment: Antiinflammatory activity against xylene-induced ear edema in Kunming mouse assessed as reduction in ear swelling weight at 25 mg, […]; type: functional
Mus musculus [10] = experiment: Antiinflammatory activity against xylene-induced ear edema in Kunming mouse assessed as reduction in ear swelling thickness at 200 mg, ip administered 2 hrs post challenge measured after 30 mins; type: functional; summary of the method: as §1
MCF7 [11] = experiment: Antiproliferative activity against human MCF-7 cells at 0.63 uM to 10 uM after 20 to 140 hrs; type: functional, cell-based; conditions: TDE = time-dependent effect
Summary of the method: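 MCF-7 cells in DMEM with 5% FBS, seeded at 7500 cells/mL and grown 3 days before compound addition. Exposed to a range of concentrations for up to 144 h. Biomass measured by glutaraldehyde fixation, crystal violet staining, ethanol extraction and absorbance at 590 nm. Expressed as corrected T/C % = (T−C0)/(C−C0)·100.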

CC1(C)Cc2c(-c3ccccc3)c(-c3ccc(Cl)cc3)c(C(=O)COC(=O)c3ccc(Cl)cc3)n2C1
inhibition (INH) (Mus musculus [1]): 24.6%
inhibition (INH) (Mus musculus [2]): 29.7%
IC50 (MCF7 [3]): 3.9 µM
IC50 (MDA-MB-231): > 50 µM

CC(=O)OCC(=O)c1c(-c2ccc(Cl)cc2)c(-c2ccccc2)c2n1CC(C)(C)C2
inhibition (INH) (Mus musculus [1]): 19.3%
inhibition (INH) (Mus musculus [2]): 37%
inhibition [4]: 11%
inhibition [5]: 9%
IC50 (MCF7 [3]): 2.5 µM
IC50 (MDA-MB-231): 4.4 µM

CC(C)Cc1ccc(C(C)C(=O)O)cc1 (stereo unspecified) [IBUPROFEN]
inhibition (INH) (Mus musculus [1]): 51.2%
inhibition (INH) (Mus musculus [2]): 54.3%

CCC(=O)c1c(-c2ccc(Cl)cc2)c(-c2ccccc2)c2n1CC(C)(C)C2
inhibition (INH) (Mus musculus [1]): 24.6%
inhibition (INH) (Mus musculus [2]): 22.5%
inhibition [4]: 11%
inhibition [5]: 9%
IC50 (MCF7 [3]): 8.7 µM
IC50 (MDA-MB-231): 19.2 µM

Cc1ccccc1C(=O)OCC(=O)c1c(-c2ccc(Cl)cc2)c(-c2ccccc2)c2n1CC(C)(C)C2
inhibition (INH) (Mus musculus [1]): 12.3%
inhibition (INH) (Mus musculus [2]): 34.1%
IC50 (MCF7 [3]): 6.2 µM
IC50 (MDA-MB-231): 12.9 µM

CC1(C)Cc2c(-c3ccccc3)c(-c3ccc(Cl)cc3)cn2C1
IC50 (MCF7 [3]): 5.6 µM
IC50 (MDA-MB-231): 19.7 µM

O=c1[nH]cc(F)c(=O)[nH]1 [FLUOROURACIL]
IC50 (MCF7 [3]): 4.7 µM
IC50 (MDA-MB-231): 9.6 µM

CC1(C)Cc2c(-c3ccccc3)c(-c3ccc(Cl)cc3)c(C(=O)CCl)n2C1
inhibition (INH) (Mus musculus [1]): 28.1%
inhibition (INH) (Mus musculus [2]): 24.6%
inhibition [4]: 11%
inhibition [5]: 9%
IC50 (MCF7 [3]): 5.8 µM
IC50 (MDA-MB-231): 35.4 µM

Cc1ccc(-c2cc(C(F)(F)F)nn2-c2ccc(S(N)(=O)=O)cc2)cc1 [CELECOXIB]
inhibition (INH) (Mus musculus [1]): 46.3%
inhibition (INH) (Mus musculus [2]): 47.9%

CC1(C)Cc2c(-c3ccccc3)c(-c3ccc(Cl)cc3)c(C(=O)COC(=O)c3cccc(Cl)c3)n2C1
inhibition (INH) (Mus musculus [1]): 3.5%
inhibition (INH) (Mus musculus [2]): 1.4%
IC50 (MCF7 [3]): 5.2 µM
IC50 (MDA-MB-231): > 50 µM

Cc1ccc(C(=O)OCC(=O)c2c(-c3ccc(Cl)cc3)c(-c3ccccc3)c3n2CC(C)(C)C3)cc1
inhibition (INH) (Mus musculus [1]): 22.8%
inhibition (INH) (Mus musculus [2]): 21%
IC50 (MCF7 [3]): > 50 µM
IC50 (MDA-MB-231): > 50 µM

COc1ccc(C(=O)OCC(=O)c2c(-c3ccc(Cl)cc3)c(-c3ccccc3)c3n2CC(C)(C)C3)cc1
inhibition (INH) (Mus musculus [1]): 15.8%
inhibition (INH) (Mus musculus [2]): 10.1%
IC50 (MCF7 [3]): 11.9 µM
IC50 (MDA-MB-231): > 50 µM

CC1(C)Cc2c(-c3ccccc3)c(-c3ccc(Cl)cc3)c(C(=O)COC(=O)c3ccccc3O)n2C1
inhibition (INH) (Mus musculus [1]): 31.6%
inhibition (INH) (Mus musculus [2]): 14.5%
IC50 (MCF7 [3]): 8.2 µM
IC50 (MDA-MB-231): > 50 µM

CC1(C)Cc2c(-c3ccccc3)c(-c3ccc(Cl)cc3)c(C(=O)COC(=O)c3ccc(Cl)cc3Cl)n2C1
inhibition (INH) (Mus musculus [1]): 43.9%
inhibition (INH) (Mus musculus [2]): 8%
IC50 (MCF7 [3]): 6.7 µM
IC50 (MDA-MB-231): > 50 µM

Cc1cccc(C(=O)OCC(=O)c2c(-c3ccc(Cl)cc3)c(-c3ccccc3)c3n2CC(C)(C)C3)c1
inhibition (INH) (Mus musculus [1]): 17.5%
inhibition (INH) (Mus musculus [2]): 50.7%
IC50 (MCF7 [3]): 3.8 µM
IC50 (MDA-MB-231): > 50 µM

CC1(C)Cc2c(-c3ccccc3)c(-c3ccc(Cl)cc3)c(CC(=O)O)n2C1 [LICOFELONE]
inhibition (INH) (Mus musculus [1]): 43.9%
inhibition (INH) (Mus musculus [2]): 52.2%
inhibition (Mus musculus [6]): Dose-dependent effect
inhibition (INH) (Mus musculus [7]): 77.2%
inhibition (INH) (Mus musculus [8]): 49.2%
inhibition (INH) (Mus musculus [9]): 33.3%
inhibition (INH) (Mus musculus [10]): 74.6%
IC50 (MCF7 [3]): 5.5 µM
IC50 (MDA-MB-231): 36.7 µM

CC1(C)Cc2c(-c3ccccc3)c(-c3ccc(Cl)cc3)c(C(=O)COC(=O)c3ccc([N+](=O)[O-])cc3)n2C1
inhibition (INH) (Mus musculus [1]): 1.8%
inhibition (INH) (Mus musculus [2]): 6.5%
IC50 (MCF7 [3]): 4.8 µM
IC50 (MDA-MB-231): 7.3 µM

CC(=O)c1c(-c2ccc(Cl)cc2)c(-c2ccccc2)c2n1CC(C)(C)C2
Activity (MCF7 [11]): tde
inhibition (INH) (Mus musculus [1]): 54.4%
inhibition (INH) (Mus musculus [2]): 50.7%
inhibition [4]: 11%
inhibition [5]: 9%
IC50 (MCF7 [3]): 2 µM
IC50 (MDA-MB-231): 3.3 µM

CC1(C)Cc2c(-c3ccccc3)c(-c3ccc(Cl)cc3)c(C(=O)COC(=O)c3ccccc3Cl)n2C1
inhibition (INH) (Mus musculus [1]): 12.3%
inhibition (INH) (Mus musculus [2]): 20.3%
IC50 (MCF7 [3]): 5.2 µM
IC50 (MDA-MB-231): 31.8 µM

CC1(C)Cc2c(-c3ccccc3)c(-c3ccc(Cl)cc3)c(C(=O)COC(=O)Cc3ccc(Cl)cc3)n2C1
inhibition (INH) (Mus musculus [1]): 35.1%
inhibition (INH) (Mus musculus [2]): 37%
IC50 (MCF7 [3]): 7.1 µM
IC50 (MDA-MB-231): > 50 µM

CC1(C)Cc2c(-c3ccccc3)c(-c3ccc(Cl)cc3)c(C(=O)COC=O)n2C1
Activity (MCF7 [11]): tde
inhibition (INH) (Mus musculus [1]): 19.3%
inhibition (INH) (Mus musculus [2]): 20.3%
inhibition [4]: 11%
inhibition [5]: 9%
IC50 (MCF7 [3]): 1.5 µM
IC50 (MDA-MB-231): 1.8 µM

CCCCCC(=O)c1c(-c2ccc(Cl)cc2)c(-c2ccccc2)c2n1CC(C)(C)C2
inhibition (INH) (Mus musculus [1]): 14%
inhibition (INH) (Mus musculus [2]): 37%
inhibition [4]: 11%
inhibition [5]: 9%
IC50 (MCF7 [3]): 5.4 µM
IC50 (MDA-MB-231): 31.3 µM

COc1ccccc1C(=O)OCC(=O)c1c(-c2ccc(Cl)cc2)c(-c2ccccc2)c2n1CC(C)(C)C2
inhibition (INH) (Mus musculus [1]): 31.6%
inhibition (INH) (Mus musculus [2]): 18.1%
IC50 (MCF7 [3]): 4.5 µM
IC50 (MDA-MB-231): > 50 µM

CCC(=O)OCC(=O)c1c(-c2ccc(Cl)cc2)c(-c2ccccc2)c2n1CC(C)(C)C2
Activity (MCF7 [11]): tde
inhibition (INH) (Mus musculus [1]): 3.5%
inhibition (INH) (Mus musculus [2]): 12.3%
inhibition [4]: 11%
inhibition [5]: 9%
IC50 (MCF7 [3]): 1.7 µM
IC50 (MDA-MB-231): 3.1 µM

CC1(C)Cc2c(-c3ccccc3)c(-c3ccc(Cl)cc3)c(C(=O)COC(=O)Cc3ccccc3)n2C1
inhibition (INH) (Mus musculus [1]): 26.3%
inhibition (INH) (Mus musculus [2]): 35.8%
IC50 (MCF7 [3]): 4.7 µM
IC50 (MDA-MB-231): > 50 µM

Cc1cc(C(=O)OCC(=O)c2c(-c3ccc(Cl)cc3)c(-c3ccccc3)c3n2CC(C)(C)C3)cc([N+](=O)[O-])c1
inhibition (INH) (Mus musculus [1]): 7%
inhibition (INH) (Mus musculus [2]): 26.8%
